Compounds with a hit are over-represented: about 3.1% of the library has one in this group of screens.
NS3 helicase inh: inhibitors of Hepatitis C virus NS3 helicase | inhibition, % at 10.9 µM | hit rate 0.56% among 290,000 | NS3 helicase DNA unwinding, Cy5 molecular beacon fluorescence | AID 1800;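 active = inhibition above the mean of all tested compounds plus 3 SD, set per campaign, cut at about 35% in these data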;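 also: 0% = DMSO wells and 100% = thioflavine S control wells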
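Measured by: Cy5 fluorescence, 0 and 60 min reads / Assay system: NS3 helicase fragment of HCV / Control set: low DMSO, high thioflavine S at 110 µM / Times: 1 h reaction at 25 °C, ATP-initiated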
IMP-1 inh: inhibitors of Pseudomonas aeruginosa IMP-1 metallo-beta-lactamase; hit rate 0.45% among 290,000; inhibition, % at 5.6 µM; purified IMP-1, nitrocefin hydrolysis, epi-absorbance fluorescence; AID 1556;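 active = inhibition above the mean plus 3 SD of all compounds in the same screening run, cut at about 4.5% in these data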;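 also: 0% = IMP-1 with DMSO and 100% = DMSO wells lacking enzyme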
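System – purified recombinant IMP-1 beta-lactamase · Input – IMP-1 dispensed at 0.2 nM · Timing – 15 min preincubation plus 25 min reaction at 25 °C · Signal – Epi-absorbance fluorescence, 480 nm excitation, 530 nm emission · Measure – percent IMP-1 inhibition derived from blank-referenced optical density · Controls – Enzyme-plus-DMSO low control, enzyme-free DMSO high control · Replication – singlicate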
SUMO HTRF inh: blocks human SUMOylation mediated by UBC9 | hit rate 0.36% among 290,000 | P63279 | AID 2006 | HTRF SUMOylation assay, SAE1/SAE2 + UBC9, in vitro | inhibition, % at 35 µM; in the data active = inhibition above about 50%, passing the limit was not always enough; inconclusive = no clear call, values can overlap the other calls
Target sequence (P63279 whole entry, looked up): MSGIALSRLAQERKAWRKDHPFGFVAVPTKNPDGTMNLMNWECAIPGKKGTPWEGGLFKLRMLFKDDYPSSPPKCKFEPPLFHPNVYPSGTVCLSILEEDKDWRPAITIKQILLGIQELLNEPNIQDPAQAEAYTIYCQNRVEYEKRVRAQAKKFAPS
PHOSPHO1 inh: inhibitors of human PHOSPHO1 phosphatase; Q8TCT1; recombinant PHOSPHO1, absorbance phosphatase assay; inhibition, % at 13.3 µM; hit rate 1.1% among 290,000; AID 1565; in the data active = inhibition above about 60%
Target sequence (Q8TCT1 whole entry, looked up): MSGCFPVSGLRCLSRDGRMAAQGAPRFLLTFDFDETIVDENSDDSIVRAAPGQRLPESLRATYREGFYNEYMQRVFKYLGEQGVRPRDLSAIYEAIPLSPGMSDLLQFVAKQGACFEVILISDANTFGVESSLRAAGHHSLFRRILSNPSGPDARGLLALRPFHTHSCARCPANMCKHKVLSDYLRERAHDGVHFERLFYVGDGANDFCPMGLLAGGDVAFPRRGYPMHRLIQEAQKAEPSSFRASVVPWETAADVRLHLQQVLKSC
HCV core dimer: blocks dimerization of HCV core protein | hit rate 0.33% among 300,000 | AID 1899 | inhibition, % at 5 µM | TR-FRET GST/Flag-core106 dimerization, 1536-well;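 active = inhibition above the mean of all tested compounds plus 3 SD, set per screening campaign, cut at about 45% in these data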
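Material: GST/Flag-tagged HCV core106 proteins. Incubation: 4 h, 22.5 °C incubation. Read-out basis: inhibition (%) from 671 over 617 nm ratio. Measured by: TR-FRET, excitation 340 nm, emission 617 and 671 nm.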
VIM-2 inhibitor: blocks Pseudomonas aeruginosa VIM-2 metallo-beta-lactamase | purified VIM-2, nitrocefin hydrolysis, epi-absorbance fluorescence | inhibition, % at 5.6 µM | hit rate 0.89% among 290,000 | AID 1527;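 active = inhibition above the mean of all tested compounds plus 3 SD, cutoff set per screening run, cut at about 7.5% in these data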;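 also: red hydrolysis product quenches plate fluorescence so inhibitors raise well fluorescence; 0% = enzyme with DMSO and 100% = DMSO without enzyme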
NS3 hel confirm: confirmation of Hepatitis C virus NS3 helicase inhibitors | shares compounds with NS3 helicase inh | NS3 helicase DNA unwinding, Cy5 molecular beacon fluorescence | inhibition, % at 10.9 µM | hit rate 31% among 1,600;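 active = inhibition above the mean of all tested compounds plus 3 SD, cutoff set per campaign, cut at about 36% in these data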
FID counter trip: intercalator displacement, NS3 helicase counter-screen | shares compounds with NS3 helicase inh | DNA fluorescent intercalator displacement, fluorescence | inhibition, % at 7.9 µM | hit rate 4% among 1,600; in the data active = inhibition above about 37%;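 also: 0% = vehicle and 100% = reference compound; higher means more displacement of ethidium bromide from the DNA hairpin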
FID counter DR: DNA intercalator displacement in dose response. shares compounds with NS3 helicase inh. fluorescent intercalator displacement from DNA, fluorescence. IC50, µM. 120 tested, under 10 active; call rule not given here
* marks the source's active call; other numbers are inactive results; i = inactive; u = inconclusive; x = no result shown.

SMILES	NS3 helicase inh	IMP-1 inh	SUMO HTRF inh	PHOSPHO1 inh	HCV core dimer	VIM-2 inhibitor	NS3 hel confirm	FID counter trip	others
O=C1NC(=Nc2ccccc2)S/C1=C\c1ccccc1	40*	-3	18	50	-5	-2	5	14
CCOc1ccc(CCNC(=O)COC(=O)c2cc([N+](=O)[O-])ccc2N2CCOCC2)cc1OCC	-1	-1	0	43	3	-1	x	x
C#CCOc1ccc(/C=C2/C(=O)NN(c3ccc(F)cc3)C2=O)cc1OC	39*	-1	-6	14	7	-4	7	19
CCc1ccc(-n2c(SCC(=O)N3CCC(C(=O)O)CC3)nnc2-c2ccncc2)cc1	4	-2	10	1	2	0	x	x
COc1cc(/C=C2/NC(=O)N(c3cccc(Cl)c3)C2=O)ccc1O	-6	-1	15	37	-23	-2	x	x
N#Cc1c(N2CCCCC2)nc(N)c2c(N)nc3c(c12)CC(CCl)O3 (stereo unspecified)	58*	-3	18	-3	-2	-2	-7	7
Cc1nn(-c2ccc(N3CCOCC3)nn2)c(C)c1CCC(=O)NCc1ccccc1	-1	-2	14	48	8	-2	x	x
CC(=O)c1ccc(NC(=O)c2ccc3nc(-c4ccco4)c(-c4ccco4)nc3c2)cc1	39*	0	92*	98*	78*	-2	78*	34
COc1ccccc1NC(=O)c1sc2nc(-c3ccco3)ccc2c1N	49*	-3	54*	-27	29	-4	1	17
CCS(=O)(=O)C1=NN2C(=N)/C(=C\c3ccc(SCc4ccco4)o3)C(=O)N=C2S1	37*	2	62*	-146	x	2	65*	22
O=C1NN(c2ccc(Br)cc2)C(=O)/C1=C\c1ccc(O)cc1O	39*	-4	-1	19	3	0	58*	17
Cc1cc(C)n(Cc2cc(C(=O)O)c3ccccc3n2)n1	-5	-2	13	-22	-5	-2	x	x
CCS(=O)(=O)c1ccc(N=Nc2ccc(O)c3ncccc23)c(OC)c1	-9	-5	-69	14	x	-2	x	x
COc1ccc(C(CNC(=O)c2cccc(S(=O)(=O)Nc3cccc(C)c3)c2)N2CCOCC2)cc1 (stereo unspecified)	x	x	x	x	1	x	x	x
O/N=C\c1ccc2noc(-c3ccc(Cl)cc3)c2c1	8	0	10	x	-82	0	x	x
Cc1ccc(CNC(=O)C2CCN(S(=O)(=O)c3c(C)noc3/C=C/c3ccco3)CC2)cc1	63*	0	17	5	36	4	-13	-3
CCCOC(=O)C1[C@H]2C(=O)N(Cc3ccco3)C[C@]23C=C[C@H]1O3 (stereo partly specified)	40*	-3	10	12	11	-4	-6	-8
CCOC(=O)Cc1csc(NC(=O)c2sc3nc4c(C)cc(C)cc4cc3c2N)n1	38*	-2	1	45	-3	1	-11	-25
COc1ccc2c(c1)O/C(=C\c1ccco1)C2=O	44*	4	15	23	-4	1	-1	24
CC1CCN(Cc2nnnn2CCCC(=O)NCCc2cnn(C)c2)CC1	2	-3	6	29	-1	0	x	x
O=C(/C=C/c1ccc(-c2ccccc2)o1)c1ccccc1	47*	1	26	-11	25	-2	-19	1
CC1=C(C(=O)Nc2ccccc2)C(c2ccc(C)o2)n2c(s/c(=C/c3ccccc3)c2=O)=N1 (stereo unspecified)	0	-4	19	7	22	-2	x	x
C=CCNC(=S)Nc1cccc(N)c1	-6	-3	16	29	-4	-2	x	x
Oc1ccc(COCc2ccccc2)c2cccnc12	-3	-2	0	-1	0	-1	x	x
c1coc(-c2ncc[nH]2)c1	-4	0	26	14	2	1	x	x
SMILES	NS3 helicase inh	IMP-1 inh	SUMO HTRF inh	PHOSPHO1 inh	HCV core dimer	VIM-2 inhibitor	NS3 hel confirm	FID counter trip	others
CCOC(=O)C1C(=O)NC(c2ccccc2)=NC1c1ccc(O)c(OC)c1 (stereo unspecified)	56*	-1	9	31	-2	-3	-14	3
CCCCCOc1ccc(C2C(C(=O)c3ccc(C)o3)=C(O)C(=O)N2c2cc(C)on2)cc1 (stereo unspecified)	63*	-1	-9	-20	14	1	162*	-39	FID counter DR=>79
CC(=O)c1c(C)n(-c2cccc(Cl)c2)c2ccc(O)cc12	2	-1	-4	30	0	0	x	x
O=C(N/N=C/c1ccc(OC(=O)c2ccccc2)cc1)c1cccnc1	7	-3	14	42	9	-5	x	x
CCCOC(=O)c1cccc(Nc2nc(-c3cccnc3)nc3ccccc23)c1	-31	-3	13	-48	7	-3	x	x
Cc1c(Cl)c(C(F)F)nn1CC(=O)NC1C(=O)N2C(C(=O)O)=C(CSc3nnnn3C)CSC12 (stereo unspecified)	38*	-3	12	-13	x	0	32	-2
CCN(CC)S(=O)(=O)c1cccc(C(=O)N/N=C2\CC(=O)CC(C)(C)C2)c1	6	2	-9	-25	5	1	x	x
CC(C)(C)c1ccc2c(c1)OC(C(=O)N/N=C/c1ccc([N+](=O)[O-])o1)CO2 (stereo unspecified)	51*	-1	0	12	7	-2	-17	2
CC(C)Cn1c(SCC(=O)c2ccc(Cl)s2)nnc1-c1ccco1	39*	-8	11	31	14	-2	-24	-28
COc1ccc(-c2nc3c(c(SCC(=O)Nc4cccc(O)c4)n2)Cc2c(CO)cnc(C)c2O3)cc1	70*	4	x	-3	71*	1	2	-4
Cc1ccc(CNC(=O)c2ccc(S(=O)(=O)N(C)C)cc2)n1C	-1	-3	-2	30	9	-3	x	x
Clc1cccc2c1CCN(Cc1nc(-c3cnccn3)no1)C2	7	0	-2	10	6	-4	x	x
Cc1ccc(S(=O)(=O)NC(=O)c2cc(C)n(-c3ccc(N(C)C)cc3)c2C)cc1	42*	-4	-11	-2	8	-5	-3	-24
FC(F)(F)c1cc(-c2ccccc2)nc(N2CCCCC2)n1	-3	-1	5	11	-5	-1	x	x
N#Cc1c(N2CCN(C(=O)c3ccccc3Cl)CC2)nc(-c2ccccc2)c2c1CCCC2	0	-3	12	-1	-1	-3	x	x
CCn1nc(NS(=O)(=O)c2ccc(NC(C)=O)cc2)c2cc3ccc(C)cc3nc21	11	-2	-11	15	-21	-2	x	x
